System: HLA-typed donor PBMC, CD8 T cells
Test: Immunogenicity assessment: tetramer/dextramer staining of donor T cells
Type: cell-based, human
Conditions: two C*07:01 healthy donor buffy coats, prior to or after sequential dextramer enrichment
In short: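 Dextramers were assembled from UV-exchange MHC monomers. 1–3×10^8 PBMC were treated with 50 nM dasatinib plus FcR block (30 min, 37°C), then with 10 µg/mL dextramer pool (1 h, 4°C), and bead-enriched sequentially over two columns. Enriched cells were either surface-stained for flow cytometry with the whole sample acquired, or expanded 10–14 days (irradiated allogeneic feeders, anti-CD3/28, IL-2 300 IU/mL, IL-7/IL-15 5 ng/mL) before re-enrichment.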

| Substance | C*07:01 PP-CTL responses by dextramer pool |
| --- | --- |
| _FRRS(ph)PTKSSL_ [pRBM14] | could not detect responses |
| _HRYS(ph)TPHAF_ [pRAF1] | could not detect responses |
| _KRAS(ph)FAKSV_ [pWNK] | could not detect responses |
| _KRAS(ph)GQAFEL_ [pSTMN] | could not detect responses |
| _RRFS(ph)GTAVY_ [pZNF518A] | could not detect responses |
| _RRPS(ph)LLSEF_ [pNCOR] | could not detect responses |
| _RRYS(ph)DPPTY_ [pMYO9B] | could not detect responses |

From article PMC10546156 (Journal for Immunotherapy of Cancer, 2023)
